Several values for one entry are separate records, joined by “and”; a condition that tells them apart may be missing. Equal entries are not always repeated.
What was measured:
[1] = biological target: T1, human recombinant CYP1A1 (Homo sapiens, UniProt P04798); assay: Kinetics of elemicin 1′-hydroxylation by recombinant CYP1A1; assay type: in vitro ADME
T1 sequence (P04798 1-512): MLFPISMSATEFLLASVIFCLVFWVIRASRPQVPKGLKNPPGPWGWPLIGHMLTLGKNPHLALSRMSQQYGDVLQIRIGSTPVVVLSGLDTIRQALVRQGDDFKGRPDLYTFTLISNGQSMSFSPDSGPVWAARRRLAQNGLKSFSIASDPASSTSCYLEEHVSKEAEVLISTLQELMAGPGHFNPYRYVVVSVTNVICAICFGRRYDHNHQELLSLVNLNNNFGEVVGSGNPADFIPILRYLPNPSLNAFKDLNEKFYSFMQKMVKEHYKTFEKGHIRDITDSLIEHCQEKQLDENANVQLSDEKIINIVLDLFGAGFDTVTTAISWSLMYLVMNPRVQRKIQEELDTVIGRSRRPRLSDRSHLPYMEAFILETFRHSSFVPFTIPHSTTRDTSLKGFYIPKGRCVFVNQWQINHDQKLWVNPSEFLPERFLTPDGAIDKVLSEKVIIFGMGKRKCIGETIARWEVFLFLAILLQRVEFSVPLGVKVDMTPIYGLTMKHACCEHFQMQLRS

[2] = biological target: T2, human recombinant CYP2A6 (Homo sapiens, UniProt P11509); assay: Kinetics of elemicin 1′-hydroxylation by recombinant CYP2A6; assay type: in vitro ADME
T2 sequence (P11509 1-494): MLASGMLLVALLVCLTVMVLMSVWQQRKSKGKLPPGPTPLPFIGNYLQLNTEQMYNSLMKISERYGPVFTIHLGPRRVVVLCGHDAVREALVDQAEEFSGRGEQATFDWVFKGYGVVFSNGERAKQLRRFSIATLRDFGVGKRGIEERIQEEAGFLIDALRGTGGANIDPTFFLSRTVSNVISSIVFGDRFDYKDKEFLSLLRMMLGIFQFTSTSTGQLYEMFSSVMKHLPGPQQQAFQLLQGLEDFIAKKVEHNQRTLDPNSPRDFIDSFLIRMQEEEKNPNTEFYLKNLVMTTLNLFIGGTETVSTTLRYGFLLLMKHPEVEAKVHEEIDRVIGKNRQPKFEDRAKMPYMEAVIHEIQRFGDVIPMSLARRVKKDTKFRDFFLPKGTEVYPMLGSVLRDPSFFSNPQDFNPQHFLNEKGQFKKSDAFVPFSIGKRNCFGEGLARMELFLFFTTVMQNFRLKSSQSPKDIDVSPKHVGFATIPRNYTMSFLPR

[3] = tested on: C57BL/6J mice; assay: Experiment 1: toxicity of elemicin in mice, 3 weeks; assay type: in vivo, mouse
[4] = tested on: C57BL/6J mice; assay: Experiment 6: elemicin versus 1′-hydroxyelemicin toxicity at the same dose; assay type: in vivo, mouse
[5] = tested on: stearoyl-CoA desaturase 1 (SCD1); assay: Hepatic Scd1 mRNA; assay type: in vivo, mouse; conditions: for mRNA levels of Scd1 in liver: qPCR, vs control mice
In short: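 C57BL/6J mice (n = 6; n = 4 in SCD1-inhibitor study) gavaged with test compound 100 mg/kg every 24 h ×3, vehicle 0.5% CMC-Na. Where used, SCD1 inhibitor (DMSO/Tween 80/saline 1:2:97) was given i.p. twice daily, 10 mg/kg/day, starting before first dose. Liver flash-frozen. Western: RIPA/PMSF lysate, 10 μg protein, 10% SDS-PAGE, PVDF, ECL detection. mRNA by qRT-PCR.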

[6] = tested on: CYPs in pooled mouse liver microsomes (MLMs); assay: Chemical inhibition of 1′-hydroxyelemicin formation in liver microsomes; assay type: in vitro ADME; conditions: inhibitor 10 μM (CYP3A4); 50 μM elemicin; MLMs 0.5 mg/mL; 40 min
[7] = tested on: C57BL/6J mice; assay: Experiment 3: high-oleic acid diet with 1′-hydroxyelemicin in mice; assay type: in vivo, mouse; conditions: high-oleic acid diet + 100 mg/kg 1′-hydroxyelemicin 3 days
[8] = mouse, in vivo, 100 mg/kg
[9] = tested on: C57BL/6J mice; assay: Experiment 4: SCD1 suppression by A939572 with 1′-hydroxyelemicin in mice; assay type: in vivo, mouse; conditions: A939572 10 mg/kg/day i.p. + 100 mg/kg 1′-hydroxyelemicin
[10] = substrate: C=CCc1cc(OC)c(OC)c(OC)c1; assay: Kinetics of elemicin 1′-hydroxylation by recombinant CYP2C19; assay type: in vitro ADME, human; conditions: other: 1′-hydroxyelemicin formation from elemicin, mean ± SD
[11] = substrate: C=CCc1cc(OC)c(OC)c(OC)c1; assay: Kinetics of elemicin 1′-hydroxylation by recombinant CYP1A1; assay type: in vitro ADME, human; conditions: other: 1′-hydroxyelemicin formation from elemicin, mean ± SD
[12] = substrate: C=CCc1cc(OC)c(OC)c(OC)c1; assay: Kinetics of elemicin 1′-hydroxylation by recombinant CYP2A6; assay type: in vitro ADME, human; conditions: other: 1′-hydroxyelemicin formation from elemicin, mean ± SD
[13] = substrate: C=CCc1cc(OC)c(OC)c(OC)c1; assay: Kinetics of elemicin 1′-hydroxylation by recombinant CYP1A2; assay type: in vitro ADME, human; conditions: other: 1′-hydroxyelemicin formation from elemicin, mean ± SD
[14] = 500 mg/kg oral every 24 h for 3 weeks, vs control group
[15] = 500 mg/kg oral, 3 weeks, vs control group
[16] = elemicin 500 mg/kg oral, 3 weeks
[17] = 1′-hydroxyelemicin 100 mg/kg oral, 3 days

C=CCc1cc(OC)c(OC)c(OC)c1 [elemicin, 3,4,5-trimethoxyallylbenzene]
Vmax [1]: 1.80 ± 0.045 nmol ● min^−1 nmol ● CYP^−1
in vitro catalytic efficiency ([1]; Vmax/Km × 1000 μL): 140.062 μL min^−1 nmol P450^−1
Vmax ([2]; 1′-hydroxyelemicin formation from elemicin, mean ± SD): 0.524 ± 0.110 nmol min^−1 nmol P450^−1
in vitro catalytic efficiency ([2]; Vmax/Km × 1000 μL): 0.520 μL min^−1 nmol P450^−1
histopathological analysis of hepatic tissue ([3]; 500 mg/kg oral every 24 h for 3 weeks, H&E): cytoplasmic pale staining, hepatocyte swelling and the cytoplasm seemed abnormal around the central vein
TG levels in liver [3, 14]: significantly elevated
TG levels in plasma [3, 14]: significantly elevated
liver weights (hepatic index) [3, 14]: increased
serum ALT [3, 14]: no significant changes
total plasma GSH and GSSG [3, 14]: reduced
ratios of 18:1-LPC to 18:0-LPC and 16:1-LPC to 16:0-LPC in plasma [3, 15]: dramatically reduced
saturated LPC (18:0-LPC) in plasma [3, 15]: significantly increased
unsaturated LPCs (18:1-, 18:2-, 16:1-, 20:4-LPC) in plasma [3, 15]: obviously reduced
hepatomegaly ([4]; 100 mg/kg for 3 days, mice): did not result in hepatomegaly
SCD1 protein in liver (Western blot) [5, 16]: decreased
mRNA levels of Scd1 in liver [5, 16]: clearly decreased

CC(=O)N1CCN(c2ccc(OCC3COC(Cn4ccnc4)(c4ccc(Cl)cc4Cl)O3)cc2)CC1 (centres unmarked) [ketoconazole]
inhibitory effect against 1′-hydroxyelemicin generation [6]: relative higher inhibitory effects

CCCCCCCC/C=C\CCCCCCCC(=O)O [oleic acid]
16:1-LPC, 18:1-LPC and 18:2-LPC levels in plasma [7]: ameliorated the decrease
ratios of 18:1-LPC to 18:0-LPC and 16:1-LPC to 16:0-LPC in plasma [7]: increased to normal level
hepatic TG content ([7]; vs control mice): still higher than that of control mice
liver size ([7]; vs control mice): still higher than that of control mice

C=CC(O)c1cc(OC)c(OC)c(OC)c1 (centres unmarked) [1′-hydroxyelemicin]
liver index compared with the same dose of elemicin ([4]; mouse, in vivo): higher
SCD1 protein in liver (Western blot) [5, 17]: decreased
mRNA levels of Scd1 in liver [5, 17]: clearly decreased
GSH adduct in urine [8]: observed in the urine

CNC(=O)c1cccc(NC(=O)N2CCC(Oc3ccccc3Cl)CC2)c1 [A939572]
levels of monounsaturated-LPCs in plasma ([9]; A + E′ group): further decreased
TG levels in plasma ([9]; A + E′ vs E′ group): markedly elevated
ratio of unsaturated-LPCs to saturated-LPCs ([9]; A + E′ vs E′ group): significantly reduced
SCD1 expression in liver (Western blot) ([5]; A939572 10 mg/kg/day i.p. + 100 mg/kg 1′-hydroxyelemicin, A + E′ group): significantly decreased

B1: human recombinant CYP2C19 (Homo sapiens) (protein)
chain: MDPFVVLVLCLSCLLLLSIWRQSSGRGKLPPGPTPLPVIGNILQIDIKDVSKSLTNLSKIYGPVFTLYFGLERMVVLHGYEVVKEALIDLGEEFSGRGHFPLAERANRGFGIVFSNGKRWKEIRRFSLMTLRNFGMGKRSIEDRVQEEARCLVEELRKTKASPCDPTFILGCAPCNVICSIIFQKRFDYKDQQFLNLMEKLNENIRIVSTPWIQICNNFPTIIDYFPGTHNKLLKNLAFMESDILEKVKEHQESMDINNPRDFIDCFLIKMEKEKQNQQSEFTIENLVITAADLLGAGTETTSTTLRYALLLLLKHPEVTAKVQEEIERVIGRNRSPCMQDRGHMPYTDAVVHEVQRYIDLIPTSLPHAVTCDVKFRNYLIPKGTTILTSLTSVLHDNKEFPNPEMFDPRHFLDEGGNFKKSNYFMPFSAGKRICVGEGLARMELFLFLTFILQNFNLKSLIDPKDLDTTPVVNGFASVPPFYQLCFIPV
Km [10]: 43.430 ± 3.613 µM
kcat [10]: 0.00792 ± 0.0002 s⁻¹
kcat/Km [10]: 182 M⁻¹ s⁻¹

B2: human recombinant CYP1A1 (Homo sapiens) (protein)
chain: MLFPISMSATEFLLASVIFCLVFWVIRASRPQVPKGLKNPPGPWGWPLIGHMLTLGKNPHLALSRMSQQYGDVLQIRIGSTPVVVLSGLDTIRQALVRQGDDFKGRPDLYTFTLISNGQSMSFSPDSGPVWAARRRLAQNGLKSFSIASDPASSTSCYLEEHVSKEAEVLISTLQELMAGPGHFNPYRYVVVSVTNVICAICFGRRYDHNHQELLSLVNLNNNFGEVVGSGNPADFIPILRYLPNPSLNAFKDLNEKFYSFMQKMVKEHYKTFEKGHIRDITDSLIEHCQEKQLDENANVQLSDEKIINIVLDLFGAGFDTVTTAISWSLMYLVMNPRVQRKIQEELDTVIGRSRRPRLSDRSHLPYMEAFILETFRHSSFVPFTIPHSTTRDTSLKGFYIPKGRCVFVNQWQINHDQKLWVNPSEFLPERFLTPDGAIDKVLSEKVIIFGMGKRKCIGETIARWEVFLFLAILLQRVEFSVPLGVKVDMTPIYGLTMKHACCEHFQMQLRS
Km [11]: 12.9 ± 1.26 µM and 12.880 ± 1.265 µM
kcat/Km [11]: 140 μL min^−1 nmol CYP^−1

B3: human recombinant CYP2A6 (Homo sapiens) (protein)
chain: MLASGMLLVALLVCLTVMVLMSVWQQRKSKGKLPPGPTPLPFIGNYLQLNTEQMYNSLMKISERYGPVFTIHLGPRRVVVLCGHDAVREALVDQAEEFSGRGEQATFDWVFKGYGVVFSNGERAKQLRRFSIATLRDFGVGKRGIEERIQEEAGFLIDALRGTGGANIDPTFFLSRTVSNVISSIVFGDRFDYKDKEFLSLLRMMLGIFQFTSTSTGQLYEMFSSVMKHLPGPQQQAFQLLQGLEDFIAKKVEHNQRTLDPNSPRDFIDSFLIRMQEEEKNPNTEFYLKNLVMTTLNLFIGGTETVSTTLRYGFLLLMKHPEVEAKVHEEIDRVIGKNRQPKFEDRAKMPYMEAVIHEIQRFGDVIPMSLARRVKKDTKFRDFFLPKGTEVYPMLGSVLRDPSFFSNPQDFNPQHFLNEKGQFKKSDAFVPFSIGKRNCFGEGLARMELFLFFTTVMQNFRLKSSQSPKDIDVSPKHVGFATIPRNYTMSFLPR
Km [12]: 1007.000 ± 293.000 µM

B4: human recombinant CYP1A2 (Homo sapiens) (protein)
chain: MALSQSVPFSATELLLASAIFCLVFWVLKGLRPRVPKGLKSPPEPWGWPLLGHVLTLGKNPHLALSRMSQRYGDVLQIRIGSTPVLVLSRLDTIRQALVRQGDDFKGRPDLYTSTLITDGQSLTFSTDSGPVWAARRRLAQNALNTFSIASDPASSSSCYLEEHVSKEAKALISRLQELMAGPGHFDPYNQVVVSVANVIGAMCFGQHFPESSDEMLSLVKNTHEFVETASSGNPLDFFPILRYLPNPALQRFKAFNQRFLWFLQKTVQEHYQDFDKNSVRDITGALFKHSKKGPRASGNLIPQEKIVNLVNDIFGAGFDTVTTAISWSLMYLVTKPEIQRKIQKELDTVIGRERRPRLSDRPQLPYLEAFILETFRHSSFLPFTIPHSTTRDTTLNGFYIPKKCCVFVNQWQVNHDPELWEDPSEFRPERFLTADGTAINKPLSEKMMLFGMGKRRCIGEVLAKWEIFLFLAILLQQLEFSVPPGVKVDLTPIYGLTMKHARCEHVQARLRFSIN
Km [13]: 15.850 ± 3.067 µM
kcat [13]: 0.0067 ± 0.00035 s⁻¹
kcat/Km [13]: 423 M⁻¹ s⁻¹

Source: paper PMC7397737 (Chemical research in toxicology, 2019)
